What was measured:
HCT-15 = assay: Cytotoxicity against human HCT15 colon cancer cell line; type: functional, cell-based
Summary of the method: (§1)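 Colorimetric MTT assay on cultured human cancer cells after 3 days of continuous drug exposure. IC50 is the concentration that reduces overall cell-population growth by 50% relative to untreated cells.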

A549 [1] = assay: Cytotoxicity against human A549 NSCLC cell line; type: functional, cell-based; summary of the method: as §1
PC-3 [2] = assay: Cytotoxicity against human PC3 prostate cancer cell line; type: functional, cell-based; summary of the method: as §1
U373 MG [3] = assay: Antimigratory activity against human U373 glioblastoma cell line at 100nM after 22h; type: functional, U-373MG ATCC
Summary of the method: (§2)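 Computer-assisted videomicroscopy tracking of living cultured cells, one image every 4 min over 24 h; migration scored as maximum relative distance from origin (MRDO) per cell, read at 12 or 22 h with compound at 100 nM or without (control). Control normalized to 0%. Triplicate analyses, 121–184 cells per condition; mean ± standard error.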

PC-3 [4] = assay: Antimigratory activity against human PC3 prostate cancer cell line at 100 nM after 22h; type: functional; conditions: PC-3, 22 h; summary of the method: as §2
A549 [5] = assay: Antimigratory activity against human A549 NSCLC cell line at 100 nM after 12h; type: functional; conditions: A549, 12 h; summary of the method: as §2
A549 [6] = assay: Antimigratory activity against human A549 NSCLC cell line at 100 nM after 22h; type: functional; conditions: A549, 22 h; summary of the method: as §2
Hs 683 = assay: Cytotoxicity against human Hs683 cancer cell line; type: functional, cell-based; summary of the method: as §1
U373 MG [7] = assay: Antimigratory activity against human U373 glioblastoma cell line at 100 nM after 12h; type: functional, U-373MG ATCC; summary of the method: as §2
PC-3 [8] = assay: Antimigratory activity against human PC3 prostate cancer cell line at 100 nM after 12h; type: functional; conditions: PC-3, 12 h; summary of the method: as §2
U373 MG [9] = assay: Cytotoxicity against human U373 glioblastoma cell line; type: functional, cell-based, U-373MG ATCC; summary of the method: as §1
MCF7 = assay: Cytotoxicity against human MCF7 breast cancer cell line; type: functional, cell-based; summary of the method: as §1
Mus musculus = assay: Toxicity in mice at 160 mg/kg, ip 28 days post dose; type: organism-based; set-up: dose 160 mg/kg, route intraperitoneal; conditions: in vivo, 672 h
Summary of the method: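 Healthy, non-tumor-grafted mice received a single acute ip dose of 160 mg/kg. Body weight and survival were recorded over at least 28 days after dosing to detect toxic effects.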

SMILES | IC50 (HCT-15) [µM] | IC50 (A549 [1]) [µM] | IC50 (PC-3 [2]) [µM] | inhibition at 0.1 µM (U373 MG [3]) [%] | inhibition at 0.1 µM (PC-3 [4]) [%] | inhibition at 0.1 µM (A549 [5]) [%] | inhibition at 0.1 µM (A549 [6]) [%] | IC50 (Hs 683) [µM] | inhibition at 0.1 µM (U373 MG [7]) [%] | inhibition at 0.1 µM (PC-3 [8]) [%] | IC50 (U373 MG [9]) [µM] | IC50 (MCF7) [µM] | Activity (Mus musculus)
COc1ccc(OC)c([C@@H]2C[C@H]3[C@@H]4CC=C5C[C@@H](O[C@H]6O[C@@H](C)[C@@H](O)[C@@H](O)[C@@H]6O)CC[C@]5(C)[C@H]4CC[C@]3(C)[C@H]2[C@H](C)O[C@H]2O[C@@H](C)[C@@H](O)[C@@H](O)[C@@H]2O)c1 | > 10 | > 10 | > 10 | -4 | -45 | -6 | -4 | > 10 | -4 | -41 | > 10 | > 10 | Non-toxic
COc1ccc(OC)c([C@@H]2C[C@H]3[C@@H]4CC=C5C[C@@H](O[C@H]6O[C@H](CO)[C@@H](O[C@H]7O[C@H](CO)[C@@H](O)[C@H](O)[C@H]7O)[C@H](O)[C@H]6O)CC[C@]5(C)[C@H]4CC[C@]3(C)[C@H]2C(C)=O)c1 | > 10 | > 10 | > 10 | -8 | -5 | 10 | 5 | > 10 | 2 | -5 | > 10 | > 10 | Non-toxic
COc1ccc(OC)c([C@@H]2C[C@H]3[C@@H]4CC=C5C[C@@H](O)CC[C@]5(C)[C@H]4CC[C@]3(C)[C@H]2[C@H](C)O)c1 | > 10 | > 10 | > 10 |  |  |  |  | > 10 |  |  | > 10 | > 10 | Non-toxic
COc1ccc(OC)c([C@@H]2C[C@H]3[C@@H]4CC=C5C[C@@H](O[C@@H]6O[C@H](CO)[C@@H](O)[C@H](O)[C@H]6NC(C)=O)CC[C@]5(C)[C@H]4CC[C@]3(C)[C@H]2C(C)=O)c1 | > 10 | > 10 | > 10 | -3 | 12 | -39 | -39 | > 10 | -17 | 11 | > 10 | > 10 | Non-toxic
COc1ccc(OC)c([C@@H]2C[C@H]3[C@@H]4CC=C5C[C@@H](O[C@@H]6O[C@H](CO)[C@@H](O)[C@H](O)[C@H]6O)CC[C@]5(C)[C@H]4CC[C@]3(C)[C@H]2C(C)=O)c1 | > 10 | > 10 | > 10 | -8 | 6 | 2 | 9 | > 10 | -6 | 2 | > 10 | > 10 | Non-toxic
COc1ccc(OC)c([C@@H]2C[C@H]3[C@@H]4CC=C5C[C@@H](O[C@@H]6O[C@H](CO[C@H]7O[C@H](CO)[C@@H](O)[C@H](O)[C@H]7O)[C@@H](O)[C@H](O)[C@H]6O)CC[C@]5(C)[C@H]4CC[C@]3(C)[C@H]2[C@H](C)O[C@@H]2O[C@H](CO[C@H]3O[C@H](CO)[C@@H](O)[C@H](O)[C@H]3O)[C@@H](O)[C@H](O)[C@H]2O)c1 | > 10 | > 10 | > 10 | -9 | 10 | 9 | 0 | > 10 | -14 | 8 | > 10 | > 10 | Non-toxic
COc1ccc(OC)c([C@@H]2C[C@H]3[C@@H]4CC=C5C[C@@H](O)CC[C@]5(C)[C@H]4CC[C@]3(C)[C@H]2C(C)=O)c1 | > 10 | > 10 | > 10 | 7 | 10 | 0 | 6 | > 10 | 2 | 5 | > 10 | > 10 | Non-toxic
COc1ccc(OC)c([C@@H]2C[C@H]3[C@@H]4CC=C5C[C@@H](O[C@@H]6O[C@H](CO[C@H]7O[C@H](CO)[C@@H](O)[C@H](O)[C@H]7O)[C@@H](O)[C@H](O)[C@H]6O)CC[C@]5(C)[C@H]4CC[C@]3(C)[C@H]2C(C)=O)c1 | > 10 | > 10 | > 10 | -18 | -9 | -34 | -40 | > 10 | -18 | -7 | > 10 | > 10 | Non-toxic
COc1ccc(OC)c([C@@H]2C[C@H]3[C@@H]4CC=C5C[C@@H](O[C@@H]6O[C@H](CO)[C@@H](O)[C@H](O)[C@@H]6O)CC[C@]5(C)[C@H]4CC[C@]3(C)[C@H]2C(C)=O)c1 | > 10 | > 10 | > 10 | -4 | -1 | 20 | 1 | > 10 | 2 | 2 | > 10 | > 10 | Non-toxic
COc1ccc(OC)c([C@@H]2C[C@H]3[C@@H]4CC=C5C[C@@H](O[C@H]6O[C@H](CO)[C@@H](O[C@@H]7O[C@H](CO)[C@H](O)[C@H](O)[C@H]7O)[C@H](O)[C@H]6O)CC[C@]5(C)[C@H]4CC[C@]3(C)[C@H]2C(C)=O)c1 | > 10 | > 10 | > 10 | -31 | -34 | 8 | -5 | > 10 | -29 | -51 | > 10 | > 10 | Non-toxic
COc1ccc(OC)c([C@@H]2C[C@H]3[C@@H]4CC=C5C[C@@H](O[C@H]6O[C@@H](C)[C@@H](O)[C@@H](O)[C@@H]6O)CC[C@]5(C)[C@H]4CC[C@]3(C)[C@H]2C(C)=O)c1 | > 10 | > 10 | > 10 | -38 | -15 | -8 | -8 | > 10 | -25 | -23 | > 10 | > 10 | Non-toxic
COc1ccc(OC)c([C@@H]2C[C@H]3[C@@H]4CC=C5C[C@@H](O[C@@H]6O[C@H](CO)[C@@H](O[C@@H]7O[C@H](CO)[C@@H](O)[C@H](O)[C@H]7O)[C@H](O)[C@H]6O)CC[C@]5(C)[C@H]4CC[C@]3(C)[C@H]2C(C)=O)c1 | > 10 | > 10 | > 10 | -9 | -7 | -30 | -34 | > 10 | 8 | 13 | > 10 | > 10 | Non-toxic
COc1ccc(OC)c([C@@H]2C[C@H]3[C@@H]4CC=C5C[C@@H](O[C@H]6O[C@H](CO[C@@H]7O[C@H](CO)[C@@H](O)[C@H](O)[C@H]7O)[C@@H](O)[C@H](O)[C@H]6O)CC[C@]5(C)[C@H]4CC[C@]3(C)[C@H]2C(C)=O)c1 | > 10 | > 10 | > 10 | -1 | -1 | 0 | -4 | > 10 | 0 | 11 | > 10 | > 10 | Non-toxic
COc1ccc(OC)c([C@@H]2C[C@H]3[C@@H]4CC=C5C[C@@H](O[C@H]6O[C@H](CO)[C@@H](O[C@@H]7O[C@H](CO)[C@H](O)[C@H](O)[C@H]7O)[C@H](O)[C@H]6O)CC[C@]5(C)[C@H]4CC[C@]3(C)[C@H]2[C@H](C)O[C@H]2O[C@H](CO)[C@@H](O[C@@H]3O[C@H](CO)[C@H](O)[C@H](O)[C@H]3O)[C@H](O)[C@H]2O)c1 | > 10 | > 10 | > 10 | -13 | 15 | -26 | -12 | > 10 | -12 | 14 | > 10 | > 10 | Non-toxic
COc1ccc(OC)c([C@@H]2C[C@H]3[C@@H]4CC=C5C[C@@H](O[C@@H]6O[C@H](CO)[C@H](O)[C@H](O)[C@H]6O)CC[C@]5(C)[C@H]4CC[C@]3(C)[C@H]2C(C)=O)c1 | > 10 | > 10 | > 10 | 1 | -8 | 2 | 4 | > 10 | 8 | 7 | > 10 | > 10 | Non-toxic
